In ChEMBL document CHEMBL1134337, “Behavioral approach to nondyskinetic dopamine antagonists: identification of seroquel” (J Med Chem, 2001):
Blank lines part the entries; values can stand above or below the compound they belong to.

Legend:
Mus musculus [1] = assay: Antagonism of apomorphine induced swimming was determined in female swiss -Wbster mice after (po) administration of 20 mg/kg; assay type: functional
Mus musculus [2] = assay: Antagonism of apomorphine induced climbing was determined in female swiss -Webster mice after (ip) administration of 10 mg/kg; assay type: functional
Method in brief: (§1)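 Female Swiss-Webster mice (about 20 g) were fasted about 24 h, then given test compound or vehicle ip or po (N = 20 per group). Vehicle was 0.5% w/w hydroxypropylmethylcellulose with 0.1% w/w Tween 80 in water. After 30 min, mice received apomorphine HCl 1.25 mg/kg sc. At 13 min, each mouse was watched for 1 min; score was mean of highest and lowest rung of 27. Groups were compared with vehicle by Student's t-test.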

Mus musculus [3] = assay: Antagonism of apomorphine induced swimming was determined in female swiss -Wbster mice after (po) administration of 40 mg/kg; assay type: functional
Mus musculus [4] = assay: Antagonism of apomorphine induced climbing was determined in female swiss -Webster mice after (ip) administration of 20 mg/kg; assay type: functional; method in brief: as §1
Mus musculus [5] = assay: Antagonism of apomorphine induced climbing was determined in female swiss -Webster mice after (ip) administration of 40 mg/kg; assay type: functional; method in brief: as §1
Mus musculus [6] = assay: Antagonism of apomorphine induced swimming was determined in female swiss -Wbster mice after (ip) administration of 10 mg/kg; assay type: functional
[7] = Number of animals showing dyskinesias was determined in haloperidol sensitized 3 cebus monkeys after (po) administration of 10 mg/kg; assay type: functional
Method in brief: (§2)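 Adult female and male Cebus monkeys sensitized with oral haloperidol 1 mg/kg once per week until dyskinetic reactions occurred. Test drug given orally (2 mL/kg) in 0.5% w/w hydroxypropylmethylcellulose with 0.1% w/w Tween 80 in distilled water, at least 2 weeks between treatments. Two observers watched continuously for 6-7 h, recording reaction type and severity every 30 min. Score is monkeys with dyskinesias/monkeys tested.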

Mus musculus [8] = assay: Antagonism of apomorphine induced climbing was determined in female swiss -Webster mice after (p.o.) +SKF525A administration of 20 mg/kg; assay type: functional; conditions: route oral; method in brief: as §1
Mus musculus [9] = assay: Antagonism of apomorphine induced climbing was determined in female swiss -Webster mice after (po) administration of 5 mg/kg; assay type: functional; method in brief: as §1
Mus musculus [10] = assay: Antagonism of apomorphine induced climbing was determined in female swiss -Webster mice after (i.p.) +SKF525A administration of 5 mg/kg; assay type: functional; conditions: route intraperitoneal; method in brief: as §1
Mus musculus [11] = assay: Antagonism of apomorphine induced climbing was determined in female swiss -Webster mice after (p.o.) +SKF525A administration of 5 mg/kg; assay type: functional; conditions: route oral; method in brief: as §1
Mus musculus [12] = assay: Antagonism of apomorphine induced climbing was determined in female swiss -Webster mice after (i.p.) +SKF525A administration of 2.5 mg/kg; assay type: functional; conditions: route intraperitoneal; method in brief: as §1
Mus musculus [13] = assay: Antagonism of apomorphine induced climbing was determined in female swiss -Webster mice after (i.p.) +SKF525A administration of 10 mg/kg; assay type: functional; conditions: route intraperitoneal; method in brief: as §1
Mus musculus [14] = assay: Antagonism of apomorphine induced climbing was determined in female swiss -Webster mice after (po) administration of 10 mg/kg; assay type: functional; method in brief: as §1
Mus musculus [15] = assay: Antagonism of apomorphine induced climbing was determined in female swiss -Webster mice after (ip) administration of 5 mg/kg; assay type: functional; method in brief: as §1
Mus musculus [16] = assay: Antagonism of apomorphine induced climbing was determined in female swiss -Webster mice after (ip) administration of 2.5 mg/kg; assay type: functional; method in brief: as §1
Mus musculus [17] = assay: Antagonism of apomorphine induced climbing was determined in female swiss -Webster mice after (po) administration of 20 mg/kg; assay type: functional; method in brief: as §1
Mus musculus [18] = assay: Antagonism of apomorphine induced climbing was determined in female swiss -Webster mice after (p.o.) +SKF525A administration of 10 mg/kg; assay type: functional; conditions: route oral; method in brief: as §1
Mus musculus [19] = assay: Antagonism of apomorphine induced climbing was determined in female swiss -Webster mice after (i.p.) +SKF525A administration of 20 mg/kg; assay type: functional; conditions: route intraperitoneal; method in brief: as §1
[20] = target: D(2) dopamine receptor (Rattus norvegicus) (UniProt P61169); assay: Binding affinity at dopamine receptor D2 from rat by spiropiperidone displacement.
Method in brief: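 D2 receptor binding was read as % displacement of spiropiperidone, with test compound at 1000 nM unless stated otherwise. IC50 values used at least five concentrations per compound in triplicate. Each value is the mean of two replicate experiments differing by 5% or less.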

Mus musculus [21] = assay: Antagonism of apomorphine induced climbing was determined in female swiss -Wbster mice after (ip) administration of 20 mg/kg; assay type: functional; method in brief: as §1
D(2) dopamine receptor = D(2) dopamine receptor (Rattus norvegicus, UniProt P61169); assay: Inhibition of spiropiperidone binding at dopamine receptor D2 of rat.
Mus musculus [22] = assay: Antagonism of apomorphine induced swimming was determined in female swiss -Wbster mice after (po) administration of 80 mg/kg; assay type: functional
Mus musculus [23] = assay: Antagonism of apomorphine induced swimming was determined in female swiss -Wbster mice after (ip) administration of 40 mg/kg; assay type: functional
Mus musculus [24] = assay: Antagonism of apomorphine induced climbing was determined in female swiss -Wbster mice after (po) administration of 80 mg/kg; assay type: functional; method in brief: as §1
Mus musculus [25] = assay: Antagonism of apomorphine induced swimming was determined in female swiss -Wbster mice after (ip) administration of 20 mg/kg; assay type: functional
[26] = Number of animals showing dyskinesias was determined in haloperidol sensitized 5 cebus monkeys after (po) administration of 10 mg/kg; assay type: functional; method in brief: as §2
Mus musculus [27] = assay: Antagonism of apomorphine induced swimming was determined in female swiss -Wbster mice after (ip) administration of 80 mg/kg; assay type: functional
[28] = Number of animals showing dyskinesias was determined in haloperidol sensitized 2 cebus monkeys after (po) administration of 40 mg/kg; assay type: functional; method in brief: as §2
Mus musculus [29] = assay: Antagonism of apomorphine induced climbing was determined in female swiss -Wbster mice after (ip) administration of 80 mg/kg; assay type: functional; method in brief: as §1
[30] = Number of animals showing dyskinesias was determined in haloperidol sensitized 12 cebus monkeys after (po) administration of 20 mg/kg; assay type: functional
Method in brief: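 Adult male and female Cebus monkeys were sensitized with haloperidol 1 mg/kg po weekly until dyskinesias appeared. Test drug was given po (2 mL/kg) in HPMC/Tween 80 vehicle, with at least 2 weeks between treatments. Two observers watched continuously for 6-7 h, recording reaction type and severity every 30 min. Result is number of monkeys showing dyskinesias over number tested.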

Mus musculus [31] = assay: Antagonism of apomorphine induced climbing was determined in female swiss -Wbster mice after (ip) administration of 10 mg/kg; assay type: functional; method in brief: as §1
Mus musculus [32] = assay: Antagonism of apomorphine induced climbing was determined in female swiss -Wbster mice after (ip) administration of 40 mg/kg; assay type: functional; method in brief: as §1
[33] = Number of animals showing dyskinesias was determined in haloperidol sensitized 6 cebus monkeys after (po) administration of 10 mg/kg; assay type: functional; conditions: dose 20 mg/kg; in the assay text read “20 mg/kg” for “10 mg/kg”; method in brief: as §2
[34] = Number of animals showing dyskinesias was determined in haloperidol sensitized 3 cebus monkeys after (po) administration of 20 mg/kg; assay type: functional; method in brief: as §2
[35] = Number of animals showing dyskinesias was determined in haloperidol sensitized 2 cebus monkeys after (po) administration of 80 mg/kg; assay type: functional; method in brief: as §2
[36] = Number of animals showing dyskinesias was determined in haloperidol sensitized 2cebus monkeys after (po) administration of 20 mg/kg; assay type: functional; method in brief: as §2
[37] = Number of animals showing dyskinesias was determined in haloperidol sensitized 4 cebus monkeys after (po) administration of 40 mg/kg; assay type: functional; method in brief: as §2
[38] = Number of animals showing dyskinesias was determined in haloperidol sensitized cebus monkey after (po) administration of 10 mg/kg; assay type: functional; method in brief: as §2
Mus musculus [39] = assay: Antagonism of apomorphine induced swimming was determined in female swiss -Webster mice after (ip) administration of 5 mg/kg; assay type: functional
Mus musculus [40] = assay: Antagonism of apomorphine induced swimming was determined in female swiss -Webster mice after (ip) administration of 10 mg/kg; assay type: functional
Mus musculus [41] = assay: Antagonism of apomorphine induced swimming was determined in female swiss -Webster mice after (ip) administration of 40 mg/kg; assay type: functional
Mus musculus [42] = assay: Antagonism of apomorphine induced swimming was determined in female swiss -Webster mice after (ip) administration of 2.5 mg/kg; assay type: functional
Mus musculus [43] = assay: Antagonism of apomorphine induced swimming was determined in female swiss -Webster mice after (ip) administration of 20 mg/kg; assay type: functional

D(2) dopamine receptor, sequence (P61169 whole entry): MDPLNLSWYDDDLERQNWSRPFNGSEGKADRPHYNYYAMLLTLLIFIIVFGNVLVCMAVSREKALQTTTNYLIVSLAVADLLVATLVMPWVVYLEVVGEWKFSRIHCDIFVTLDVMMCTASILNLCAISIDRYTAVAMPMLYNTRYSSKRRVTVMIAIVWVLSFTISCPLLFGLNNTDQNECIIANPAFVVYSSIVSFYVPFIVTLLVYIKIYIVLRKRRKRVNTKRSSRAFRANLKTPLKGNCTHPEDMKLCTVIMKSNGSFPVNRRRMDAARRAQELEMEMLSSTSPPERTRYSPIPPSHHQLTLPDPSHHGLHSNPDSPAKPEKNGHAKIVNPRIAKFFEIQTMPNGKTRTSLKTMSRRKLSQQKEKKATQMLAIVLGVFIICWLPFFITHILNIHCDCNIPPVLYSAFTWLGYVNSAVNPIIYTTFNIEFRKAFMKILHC
D(2) dopamine receptor (Rattus norvegicus), sequence (P61169 whole entry): as above

Compound: OCCN1CCN(C2=Nc3ccccc3Sc3ccccc32)CC1
Activity (Mus musculus [1]): 18
Activity (Mus musculus [2]): 24
Activity (Mus musculus [3]): 28
Activity (Mus musculus [4]): 6
Activity (Mus musculus [5]): 1
Activity (Mus musculus [6]): 3
No of monkeys [7]: 2

Compound: CN1CCN(C2=Nc3ccccc3Sc3ccccc32)CC1
Activity (Mus musculus [8]): 9
Activity (Mus musculus [2]): 3
Activity (Mus musculus [9]): 21
Activity (Mus musculus [10]): 21
Activity (Mus musculus [4]): 0
Activity (Mus musculus [11]): 23
Activity (Mus musculus [12]): 23
Activity (Mus musculus [13]): 18
Activity (Mus musculus [14]): 8
Activity (Mus musculus [15]): 14
Activity (Mus musculus [16]): 21
Activity (Mus musculus [17]): 0
Activity (Mus musculus [18]): 18
Activity (Mus musculus [19]): 3
% displacement of spiropiperidone [20]: 35%

Compound: OCCOCCN1CCN(C2=Nc3cc(Cl)ccc3Oc3ccccc32)CC1
Activity (Mus musculus [21]): 17
Activity (Mus musculus [1]): 2
Activity (Mus musculus [3]): 4
No of monkeys [34]: 2
% displacement of spiropiperidone [20]: 54%
Activity (Mus musculus [32]): 0

Compound: COC(CO)CN1CCN(C2=Nc3ccccc3Sc3ccccc32)CC1 (centres undefined)
Activity (Mus musculus [2]): 8
IC50 (D(2) dopamine receptor): 755 nM
No of monkeys [38]: 2
Activity (Mus musculus [4]): 2
Activity (Mus musculus [39]): 2
Activity (Mus musculus [5]): 1
Activity (Mus musculus [40]): 6
Activity (Mus musculus [41]): 32
Activity (Mus musculus [15]): 19
Activity (Mus musculus [16]): 21
Activity (Mus musculus [42]): 0
Activity (Mus musculus [43]): 22

More lines, main results first:

IC50 (D(2) dopamine receptor): 560 nM
Compound: OCCOCCN1CCN(C2=Nc3ccc(F)cc3Sc3ccccc32)CC1
Activity (Mus musculus [21]): 9
Activity (Mus musculus [22]): 2
Activity (Mus musculus [23]): 8
Activity (Mus musculus [24]): 23
Activity (Mus musculus [25]): 1
No of monkeys [26]: 1
Activity (Mus musculus [27]): 18
No of monkeys [28]: 0
Activity (Mus musculus [29]): 2
No of monkeys [30]: 3
Activity (Mus musculus [31]): 14
Activity (Mus musculus [6]): 1
Activity (Mus musculus [32]): 8

IC50 (D(2) dopamine receptor): 166 nM
Compound: OCCOCCN1CCN(C2=Nc3ccc(O)cc3Sc3ccccc32)CC1
Activity (Mus musculus [21]): 5
No of monkeys [33]: 5
Activity (Mus musculus [23]): 31
Activity (Mus musculus [25]): 17
Activity (Mus musculus [31]): 27
Activity (Mus musculus [6]): 5
Activity (Mus musculus [32]): 0

% displacement of spiropiperidone [20]: 34%
Compound: OCCOCCN1CCN(C2=Nc3cc(F)ccc3Sc3ccccc32)CC1
Activity (Mus musculus [21]): 16
No of monkeys [35]: 0
No of monkeys [36]: 0
No of monkeys [37]: 0
Activity (Mus musculus [29]): 6
Activity (Mus musculus [32]): 14
